Screening data as filed in PubChem.
Shown are actives, neighbours in structure and some others; about 1.9% of the full set was active somewhere.
M5 ag = CHRM5 agonism in calcium assay. P08912. CHO-K1 hM5 cells, Fluo-8 calcium fluorescence; 0% DMSO wells, 100% maximal acetylcholine response. activation, % at 3 µM. 360,000 compounds, 0.19% hits. AID 624037;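 active = activation above the run's mean over test compounds plus 3 SD, cut at about 23% in these data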;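 note: signal is peak over basal fluorescence ratio across the kinetic read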
CHRM4 agonist = agonists of human muscarinic M4 receptor (CHRM4) | CHO-K1 hM4/Gqi5, Fluo-8 calcium fluorescence; vehicle 0%, full acetylcholine response 100% | P08173 | AID 624127 | activation, % at 3 µM | 360,000 compounds, 0.14% hits;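 active = activation above the run mean over all test wells plus 3 SD, cut at about 32% in these data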;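 note: peak over basal fluorescence ratio per well then scaled between controls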
Target sequence (P08173 whole entry, looked up): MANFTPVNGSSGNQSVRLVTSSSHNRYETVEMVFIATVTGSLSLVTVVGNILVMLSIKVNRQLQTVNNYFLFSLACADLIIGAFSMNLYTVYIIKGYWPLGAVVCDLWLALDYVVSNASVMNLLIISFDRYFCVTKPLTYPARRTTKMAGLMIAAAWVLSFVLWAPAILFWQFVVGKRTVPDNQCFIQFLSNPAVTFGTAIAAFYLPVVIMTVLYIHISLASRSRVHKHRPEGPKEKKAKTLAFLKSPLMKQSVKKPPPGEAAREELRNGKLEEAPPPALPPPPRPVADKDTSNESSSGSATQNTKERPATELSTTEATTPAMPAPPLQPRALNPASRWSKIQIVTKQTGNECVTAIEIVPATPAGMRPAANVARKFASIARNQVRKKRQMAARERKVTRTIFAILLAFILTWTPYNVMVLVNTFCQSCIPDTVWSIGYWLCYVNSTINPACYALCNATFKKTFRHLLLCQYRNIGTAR
M5 antag = blocks acetylcholine activation of human M5 receptor; CHO-hM5 cells, Fluo-8 calcium fluorescence, ACh EC80; inhibition, % at 3 µM; 360,000 compounds, 0.59% hits;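 active = inhibition above a per-plate cutoff, the mean of that plate's test compounds plus 3 SD, cut at about 27% in these data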
M5 PAM = CHRM5 positive allosteric modulation. 360,000 compounds, 0.3% hits. P08912. CHO-K1 hM5, Fluo-8 calcium, ACh EC20 PAM; 0% = ACh EC20, 100% = ACh EC100. activation, % at 3 µM;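 active = activation above the run cutoff, the mean activation of all test compounds plus 3 SD, cut at about 18% in these data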
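System: CHO-K1 hM5 cells. Reagent: acetylcholine, EC20 level. Compound dosing: single dose, 3 µM nominal final test concentration. Timing: Post-acetylcholine fluorescence recording 140 s. Detection: Fluo-8 calcium fluorescence. Read-out: % activation, ACh-normalized. Benchmarks: ACh EC20 and EC100 wells. Repeats: singlicate, one well per test compound.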
M4 PAM = positive allosteric modulators of human muscarinic M4 receptor | P08173 | CHO-K1 hM4/Gqi5, Fluo-8 calcium fluorescence, ACh EC20; 0% = ACh EC20, 100% = maximal ACh | activation, % at 3 µM | 360,000 compounds, 0.4% hits;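 active = activation above its plate's cutoff, the mean activation of sample wells plus 3 SD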
M4 antag = CHRM4 antagonism in calcium assay | AID 624125 | CHO-hM4 cells, ACh EC80, Fluo-8 calcium fluorescence | 360,000 compounds, 0.73% hits | P08173 | inhibition, % at 3 µM;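 active = inhibition above its plate's cutoff, the mean inhibition of sample wells plus 3 SD, cut at about 27% in these data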
Large screens that a line does not name were inactive.

CCOC(=O)CSc1nc(C)nc2c1sc1nc(C)c(C(C)=O)c(-c3ccc(OC)cc3)c12	M4 PAM 20
COc1cc(C)ccc1S(=O)(=O)N1CCN(C23CC4CC(CC(C4)C2)C3)CC1	M4 antag 89
CC1CN(C(=O)NCc2ccccc2)c2cc(Cl)ccc2O1 (stereo not drawn)	none
O=C(Nc1ccccc1)Nc1ccc2nnsc2c1	M5 antag 44, M4 antag 30
O=C(Nc1cccc(Cl)c1)OCCN1CCN(Cc2ccccc2)CCC1=O	none
C(=C\c1ccccc1)/CN1CCN(C(c2nnnn2C2CCCC2)C2CC2)CC1 (stereo not drawn)	none
O=C1N[C@@H](c2ccccc2)COC(=O)[C@@H](Cc2ccc(F)cc2)C/C=C\C[C@@H]1CC(=O)N(CCO)Cc1ccccc1	CHRM4 agonist 56
O=C(NN(C(=O)c1ccccc1)c1cccs1)c1ccccc1	none
Nc1ncnc2c1ncn2[C@@H]1O[C@H](CNCc2c(OCc3ccccc3F)ccc3ccccc23)[C@@H](O)[C@H]1O	none
CCN(CC)c1ccc(/C=C/c2cc(-c3ccccc3)c3ccccc3n2)cc1	M4 antag 30.8
COc1ccc(/C=C2\SC(=S)N(CCCC(=O)N3CCN(C)CC3)C2=O)cc1	M5 PAM 33.1
O=C1NC[C@@H](CCCCN2C[C@H](Cc3ccc(O)cc3)N(CC3CCCCC3)C(=O)C2=O)N(CCC2CCCCC2)C1=O	M5 ag 37, CHRM4 agonist 71
CC(=O)c1ccc(N2CCN(CC(O)COC(c3ccccc3)c3ccccc3C)CC2)cc1 (stereo not drawn)	M5 antag 32, M4 antag 81
CC1CC(C)CN(C(=O)Cn2c(SCC(=O)N3CCc4ccccc4C3)nc3ccccc32)C1 (stereo not drawn)	none
O=C(CSc1nc2[nH]ncc2c(=O)[nH]1)N1CCCCC1	none
COc1cc(C2NC(=O)N(C)C(C)=C2C(=O)OCc2ccccc2)cc(Br)c1O (stereo not drawn)	M4 PAM 14
COc1cc2c(C(=O)N3CCOCC3)c(CSc3ccccc3)n(C)c2cc1Br	none
O=c1c(Cl)c(Cl)cnn1Cc1nnc(-c2ccccc2Br)o1	M5 ag 80.3, CHRM4 agonist 119.6, M5 antag 100.5, M4 antag 98.9
Nc1nc(Nc2ccccc2F)sc1C(=O)c1ccccc1	M5 ag 28.1
CCN(CC)c1ccc(/C=C(/C#N)C(=O)NCc2ccccc2)o1	M5 ag 30
CCN(CC)CCOC(=O)C(c1ccccc1)C1CCCCC1 (stereo not drawn)	M5 antag 99.0, M4 antag 100.1
Cc1c(Br)c([N+](=O)[O-])nn1CC(=O)N1CCc2ccccc21	none
O=C1CCCC2=C1C(c1ccc(O)c(Br)c1)C1=C(CCCC1=O)N2c1ccccc1	none
Cc1ccc(S(=O)(=O)N2CCCCC2)cc1NC(=O)CSc1nncn1-c1ccccc1	M5 PAM 22.7
COc1ccc(C2=Nn3c(nnc3-c3ccccc3Cl)SC2)cc1OCC1CC1	none
Cc1ccc(C(C)NC(=O)/C(C#N)=C\c2c(C)[nH]c3ccccc23)cc1 (stereo not drawn)	M5 ag 27.0
O=C(COC(=O)c1cccc(F)c1)NCCC1=CCCCC1	none
N#CC1C(=O)c2ccccc2C1c1ccccc1 (stereo not drawn)	M5 antag 29.4, M4 antag 58.8
O=C(NC(=S)N1CCCC1)c1ccc(Cl)cc1Cl	none
O=C1CCCN1CCCNCC(=O)N1c2ccccc2Sc2ccccc21	M5 antag 35, M4 antag 52
Cc1ccc(CNC(=O)C2COc3ccccc3O2)cc1 (stereo not drawn)	none
Cc1ccc(CN(C)CC(=O)Nc2ccccc2C(=O)NC2CC2)o1	none
COc1ccc(CNCc2ccc(OC)c3ccccc23)cc1	none
CCS(=O)(=O)c1ncc(Cl)c(C(=O)Nc2ccc(S(=O)(=O)N3CCC(C)CC3)cc2)n1	M4 antag 47
C=CCN1C(=O)C(Cc2ccc(SC(F)F)cc2)SC1=Nc1ccc(C(=O)O)cc1 (stereo not drawn)	M5 antag 27
S=C(NCc1ccc(Cl)cc1)Nc1ccccc1	none
O=S(=O)(c1cc(Cl)ccc1Cl)N1CC2CCCN2c2ccc(C(F)(F)F)cc21 (stereo not drawn)	M4 antag 45
O=[N+]([O-])c1ccc(C[n+]2cccc3c4ccccc4ccc32)cc1	none
CCNC(=O)c1cc2c(c(-c3cccc(-c4cc5ccccc5o4)c3)n1)[C@H](CCO)N(C(=O)NC(C)C)C2	M4 antag 29
CC(C)(C)N(Cc1cc2ccccc2[nH]c1=O)C(=O)C1CCCCC1	M5 antag 79
Cc1c(C(=O)N2CCCCCC2)c(S(=O)(=O)Nc2ccc(F)cc2)c(C)n1C	none
COc1cccc(CNCc2ccc(OC)c3ccccc23)c1OC	CHRM4 agonist 37, M5 antag 31
O=C(CN1CCN(CCOCCO)CC1)N1c2ccccc2Sc2ccc(Cl)cc21	M4 antag 34
O=C1C(Nc2ccc(O)cc2)=C/C(=N/S(=O)(=O)c2cccs2)c2ccccc21	M5 antag 35
CC(C)Cc1ccc(-c2cc(=O)[nH][nH]2)cc1	M5 antag 28
O=C1NC2(CCCCCC2)C(=O)N1Cc1ccccc1F	none
O=C(C[C@@H]1C/C=C/CC[C@@H](Cc2ccc(F)cc2)C(=O)O[C@@H](c2ccccc2)CNC1=O)NCCO	M5 antag 31
CCn1cc(C(=O)NCCOC)c(=O)c2ccc(C)nc21	none
CCCCn1c(N)c(N(CCC(C)C)C(=O)c2cc(Cl)nc3ccccc23)c(=O)[nH]c1=O	M5 PAM 26
CCN1CCN(c2ccc(NC(=O)c3cc4ccccc4cc3OC)cc2C)CC1	M5 antag 56.1
COc1cccc(CNC(=O)CN(C)S(=O)(=O)c2cnc[nH]2)c1	M5 PAM 19.7
COc1ccccc1NC(=O)CN1C(=O)COc2ccc(C)cc21	none
COCCn1c(SCC(=O)NNC(=O)c2ccccc2)nc2ccccc21	none
COc1cccc(CNC(=O)CN2C(=O)c3ccccc3S2(=O)=O)c1	M4 PAM 25
COc1cc(C(=O)NNC(=O)COc2ccc(C)cc2)ccc1OCC(=O)N1CCOCC1	M4 PAM 22.7
CCOC(=O)C(=O)c1cn(C2OCC(OC(C)=O)C(OC(C)=O)C2OC(C)=O)c2ccccc12 (stereo not drawn)	M4 PAM 22.0
C(=C\c1ccccc1)/CN1CCN(C(c2cccs2)c2nnnn2Cc2ccccc2)CC1 (stereo not drawn)	none
CCc1ccc(/C=C2\SC(=S)N(CCCC(=O)N3CCN(C)CC3)C2=O)cc1	none
CCOC(=O)/C=C1\CC(=O)Nc2nonc2N1	none
CCC(C)NC(=O)c1ccc(C2SCC(=O)N2Cc2ccccc2)cc1 (stereo not drawn)	none
CCOC(=O)C1=CCN(S(=O)(=O)c2cccc(Cl)c2)C1c1ccc(Br)cc1 (stereo not drawn)	none
O=C(O)c1ccc(NC(=S)NC(=O)c2cccc(COc3ccccc3)c2)cc1	none
